Measurements reported in ChEMBL document CHEMBL3351600, “Sulfur, selenium and tellurium pseudopeptides: synthesis and biological evaluation” (Bioorg Med Chem, 2014).

How the values were obtained:
[1] = system: U-251; experiment: Growth inhibition of human U251 cells after 48 hrs; format: functional; conditions: U-251, 48 h; for CC50: read-out: pLC50 (the source's name) (converted); for TGI: read-out: pTGI (converted)
Outline: (§1)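 Run by the NCI 58-cell-line screen under its standard cytotoxicity protocol. Compounds were first tested at a single dose, then at five doses. Cells were exposed to compound for 48 h.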

[2] = system: Malme-3M; experiment: Growth inhibition of human MALME-3M cells after 48 hrs; format: functional; conditions: for CC50: read-out: pLC50 (the source's name) (converted); for TGI: read-out: pTGI (converted)
Outline: (§2)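 NCI-60 human tumour cell line panel screen run at the US National Cancer Institute under its standard cytotoxicity protocol. It covers leukaemia, NSCLC, colon, CNS, melanoma, ovarian, renal, prostate and breast lines. An initial single-dose test was followed by five-dose testing with 48 h compound exposure.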

[3] = system: SK-MEL-28; experiment: Growth inhibition of human SK-MEL-28 cells after 48 hrs; format: functional; conditions: SK-MEL-28, 48 h; for CC50: read-out: pLC50 (the source's name) (converted); for TGI: read-out: pTGI (converted); outline: as §2
[4] = system: CCRF-CEM; experiment: Growth inhibition of human CCRF-CEM cells after 48 hrs; format: functional; conditions: for CC50: read-out: pLC50 (the source's name) (converted); for TGI: read-out: pTGI (converted); outline: as §2
[5] = system: Candida albicans; experiment: Antimicrobial activity against Candida albicans assessed as inhibition at 20 ug/6 mm disk after 1 to 2 days by agar diffusion assay; format: functional
Outline: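 Standard agar diffusion: 6-mm paper disks loaded with 20 µg of compound were placed on inoculated plates. Inhibition-zone diameter (mm) was read after 1 and 2 days of growth.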

[6] = system: IGROV-1; experiment: Growth inhibition of human IGROV1 cells after 48 hrs; format: functional; conditions: IGROV-1, 48 h; for CC50: read-out: pLC50 (the source's name) (converted); for TGI: read-out: pTGI (converted); outline: as §2
[7] = Lipophilicity, log K of the compound by HPLC analysis
[8] = Octanol-water partition coefficient, log P of the compound by HPLC analysis; format: physicochemical
Outline: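 Lipophilicity was measured by reversed-phase HPLC on a Nucleosil C18 column with isocratic water/methanol (3:1) at 0.5 ml/min and UV detection at 230 and 245 nm. Dead time was set with thiourea (t0 0.728 min). Retention factor was k = (tR − t0)/t0, and log P came from a calibration against at least six reference compounds.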

[9] = Growth inhibition of human Hs 578T cells after 48 hrs; format: functional; conditions: for TGI: read-out: pTGI (converted); outline: as §2
[10] = system: MCF7; experiment: Cell cycle arrest in human MCF7 cells assessed as accumulation at G0/G1 phase after 30 mins by propidium iodide staining-based flow cytometric analysis; format: functional
Outline: (§3)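 MCF-7 cells (10^6) were treated with compounds for 24 h alongside a methanol vehicle control. They were fixed in cold 70% methanol at 4 °C for one day, washed in PBS and permeabilised with 0.1% saponin in PBS. They were then stained with propidium iodide plus RNase (1 mg/ml) for 30 min, and DNA-content distribution was read by FACScan flow cytometry.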

[11] = system: MCF7; experiment: Cell cycle arrest in human MCF7 cells assessed as accumulation at G2/M phase after 30 mins by propidium iodide staining-based flow cytometric analysis; format: functional; outline: as §3
[12] = system: MCF7; experiment: Cell cycle arrest in human MCF7 cells assessed as accumulation at S phase […] by propidium iodide staining-based flow cytometric analysis; format: functional
[13] = system: A-431; experiment: Reduction in ROS in human A431 cells assessed as decrease in hydrogen peroxide level at 0.1 to 10 ng/ml after 1 hr by DCHFA assay; format: functional, cell-based
Outline: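 A-431 cells were seeded at 10^5 per well and exposed to a range of compound concentrations for 1 h. They were then loaded with DCHFA probe for 30 min in the dark. Fluorescence was read immediately at ex/em 485/528 nm and expressed as arbitrary units per 10^5 cells.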

[14] = system: SR; experiment: Growth inhibition of human SR cells after 48 hrs; format: functional; conditions: for TGI: read-out: pTGI (converted); outline: as §1

For `CC1=C(SCCC(=O)OCC(=O)NCCC[Te]c2ccccc2)C(=O)c2ccccc2C1=O`, the GI50 [1] was 3.16 µM, the CC50 [1] was 45.7 µM and the TGI [1] was 11.5 µM. It also gave a GI50 [2] of 2.19 µM, a CC50 [2] of 25.7 µM and a TGI [2] of 6.03 µM. For the same compound, the GI50 [3] was 2.29 µM, the CC50 [3] was 17.8 µM and the TGI [3] was 5.5 µM. For the same compound, the GI50 [4] was 2.4 µM, the CC50 [4] was over 100 µM and the TGI [4] was 18.6 µM. For the same compound, the “diameter of the inhibition zone (DIZ)” value [5] was 0 mm, the GI50 [6] was 2.14 µM and the CC50 [6] was 35.5 µM. The TGI [6] was 6.46 µM, the “log K” value [7] was -0.56 and the logP [8] was 3.8. The GI50 [9] was 2.82 µM, the LC50 [9] was over 100 µM and the TGI [9] was over 100 µM.
For `COc1ccc(N(CC(=O)NCCC[Te]c2ccccc2)C(=O)CCSC2=C(C)C(=O)c3ccccc3C2=O)cc1`, the CC50 [1] was over 100 µM, the GI50 [2] was 2.24 µM and the CC50 [2] was 8.32 µM. For the same compound, the TGI [2] was 4.37 µM, the GI50 [3] was 2.09 µM and the CC50 [3] was 12 µM. It also gave a TGI [3] of 4.68 µM, a GI50 [4] of 0.417 µM and a CC50 [4] of over 100 µM. For the same compound, the TGI [4] was 2.51 µM, the “diameter of the inhibition zone (DIZ)” value [5] was 0 mm and the Activity [10] was 88.62%. It also gave a GI50 [6] of 0.776 µM, a CC50 [6] of 5.37 µM and a TGI [6] of 2.19 µM. For the same compound, the Activity [11] was 5.84%, the “log K” value [7] was -0.54 and the logP [8] was 1.97. The Activity [12] was 5.55%, the GI50 [9] was 1.78 µM and the LC50 [9] was over 100 µM.
With `COc1ccc(N(CC(=O)NCCC[Te]c2ccccc2)C(=O)c2ccccc2)cc1` the Activity [13] was “Dose-dependent effect”, the GI50 [1] was 2.82 µM and the CC50 [1] was 74.1 µM. For the same compound, the TGI [1] was 9.33 µM, the GI50 [2] was 16.6 µM and the CC50 [2] was 72.4 µM. The TGI [2] was 34.7 µM, the GI50 [3] was 4.17 µM and the CC50 [3] was 45.7 µM. It also gave a TGI [3] of 15.5 µM, a GI50 [14] of 2.82 µM and an LC50 [14] of over 100 µM. For the same compound, the TGI [14] was 10 µM, the “diameter of the inhibition zone (DIZ)” value [5] was 0 mm and the Activity [10] was 85.01%. It also gave a GI50 [6] of 2.88 µM, a CC50 [6] of 55 µM and a TGI [6] of 8.32 µM. The Activity [11] was 8.8%, the “log K” value [7] was -0.65 and the logP [8] was 1.72. For the same compound, the Activity [12] was 6.19% and the LC50 [9] was over 100 µM.
In the case of `COc1ccc(N(CC(=O)NCCC[Te]c2ccccc2)C(=O)CNC(=O)OC(C)(C)C)cc1`, the Activity [13] is reported as “Dose-dependent effect”, the GI50 [1] is reported as 2.4 µM and the CC50 [1] is reported as 49 µM. The TGI [1] was 6.46 µM, the GI50 [2] was 15.8 µM and the CC50 [2] was 69.2 µM. The TGI [2] was 33.1 µM, the GI50 [3] was 3.09 µM and the CC50 [3] was 36.3 µM. The TGI [3] was 10 µM, the GI50 [14] was 1.66 µM and the LC50 [14] was over 100 µM. For the same compound, the TGI [14] was 7.76 µM, the “diameter of the inhibition zone (DIZ)” value [5] was 0 mm and the GI50 [6] was 2.24 µM. The CC50 [6] was 25.7 µM, the TGI [6] was 5.37 µM and the “log K” value [7] was 0.05. For the same compound, the logP [8] was 4.2, the GI50 [9] was 2.75 µM and the LC50 [9] was over 100 µM. The TGI [9] was 7.24 µM.
